Screening results deposited in PubChem BioAssay by several laboratories.
UCH37 inh – blocks the human deubiquitinase UCH37; inhibition, % (concentration not given with the values); Q9Y5K5; purified proteasome/UCH37, Ub-AMC cleavage fluorescence; 330,000 compounds, 0.33% hits;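 active = mean inhibition over replicate wells above about 20%, limit read from the data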;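 also: 0% = compound-free wells with enzyme and 100% = wells lacking proteasome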
Target sequence (Q9Y5K5 whole entry, looked up): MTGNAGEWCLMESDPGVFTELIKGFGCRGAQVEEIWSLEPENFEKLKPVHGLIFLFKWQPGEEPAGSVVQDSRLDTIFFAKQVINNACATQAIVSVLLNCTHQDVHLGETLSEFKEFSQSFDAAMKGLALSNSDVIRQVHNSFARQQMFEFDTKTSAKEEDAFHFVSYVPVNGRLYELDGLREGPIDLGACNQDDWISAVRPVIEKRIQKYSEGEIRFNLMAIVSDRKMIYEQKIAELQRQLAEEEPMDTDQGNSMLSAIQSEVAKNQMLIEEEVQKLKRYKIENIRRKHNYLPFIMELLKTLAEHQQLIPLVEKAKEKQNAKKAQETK
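Material: Human UCH37 enzyme supplied as purified proteasome complex | Schedule: 30 min preincubation with enzyme, 25 min cleavage at room temperature | Detection: AMC fluorescence 355/460 nm | Measure: % inhibition of Ub-AMC cleavage fluorescence | Controls: Wells without proteasome as full block, compound-free enzyme plus substrate as uninhibited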
PLCb3 inh – PLC-beta3 (human) inhibition, primary screen; Q01970; Purified PLC-beta3, fluorogenic substrate, fluorescence; inhibition, % at 12.2 µM; 370,000 compounds, 0.18% hits; in the data active = inhibition above about 11%;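 also: 0% = median of compound wells on plate and 100% = full blocker control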
PLCg1 inh – blocks human PLC-gamma1 enzyme activity | inhibition, % at 12.2 µM | purified PLC-gamma1, fluorogenic substrate, fluorescence | 370,000 compounds, 0.84% hits; in the data active = inhibition above about 9.5%
Rpn11 block – inhibitors of human proteasome Rpn11 | O00487 | human 26S proteasome, Ub4-pepOG fluorescence polarization; 20S core pre-blocked with epoxomicin | inhibition, % at 20 µM | 360,000 compounds, 0.59% hits | AID 588493;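 active = inhibition at 20 µM, scaled to each plate's controls, above about 33%, limit read from the data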
Target sequence (O00487 whole entry, looked up): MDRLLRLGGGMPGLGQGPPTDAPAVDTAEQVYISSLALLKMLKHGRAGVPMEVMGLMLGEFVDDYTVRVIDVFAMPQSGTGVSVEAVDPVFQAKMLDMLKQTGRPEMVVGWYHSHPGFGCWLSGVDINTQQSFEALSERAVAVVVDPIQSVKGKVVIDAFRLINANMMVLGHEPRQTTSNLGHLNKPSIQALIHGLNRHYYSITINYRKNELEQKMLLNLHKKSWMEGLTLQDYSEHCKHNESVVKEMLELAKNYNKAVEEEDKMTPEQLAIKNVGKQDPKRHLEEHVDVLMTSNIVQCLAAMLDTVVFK
Rpn11 confirm – confirmation of human proteasome Rpn11 inhibitors. shares compounds with Rpn11 block. purified human 26S proteasome, Ub4-pepOG fluorescence polarization; proteasome pretreated with epoxomicin. inhibition, % at 20 µM. 1,900 compounds, 29% hits
MMP-2 inh – MMP-2 (human) inhibition counter-screen | shares compounds with Rpn11 block | recombinant MMP-2, FRET peptide cleavage fluorescence | inhibition, % at 20 µM | 1,900 compounds, 4% hits | AID 602330;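 also: human MMP-2 activated beforehand with APMA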
Thrombin FP – thrombin (bovine) inhibition counter-screen; inhibition, % at 20 µM; shares compounds with Rpn11 block; 1,900 compounds, 13% hits; AID 602333; bovine thrombin cleavage of Ub4-pepOG, fluorescence polarization;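 active = mean inhibition at least 40% at 20 µM, or signal 3 deviations below plate average, so some actives read negative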;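 also: plate controls were thrombin with DMSO for no effect and buffer wells lacking thrombin for full effect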
* marks the source's active call; other numbers are inactive results; i = inactive; nt = not tested or not shown; + = active, no number. A selection: hits, their analogues and other compounds. The true share with any hit is near 1.7%. Rule as the data show it, unless noted: active = inhibition above about 40%; inactive = the rest.

SMILES	UCH37 inh	PLCb3 inh	PLCg1 inh	Rpn11 block	Rpn11 confirm	MMP-2 inh	Thrombin FP
CC1CCCN(c2ccc([N+](=O)[O-])s2)C1 (stereo not drawn)	15.4	-2.3	2.9	52.6*	39.4	-38.1	30.1
Clc1ccc(C2=Nn3c(nnc3-c3cccnc3)SC2)s1	6.9	1.3	1.0	16.4	nt	nt	nt
Cc1cc(SCC(=O)NN)c2cc(Br)ccc2n1	5.6	-6.6	-3.0	43.2*	2.7	-28.4	-5.0
N#Cc1ccc(C(=O)NN=Cc2cn(CC(=O)O)c3ccccc23)c(F)c1	13.1	nt	nt	nt	nt	nt	nt
Cc1cc(Br)ccc1SCC(=O)OCC(O)=C(C#N)c1nc2ccccc2[nH]1	3.4	-13.3	-6.3	38.0	nt	nt	nt
O=C(c1ccco1)N1CCN(C(=O)c2cc(-c3ccncc3)nc3ccc(Br)cc23)CC1	3.0	-0.9	-4.5	64.8*	-16.3	-2.7	0.1
NS(=O)(=O)c1ccc(NC(=O)Nc2ccccc2)cc1	3.6	-2.5	-1.9	41.4*	-14.2	-11.4	-30.9
O=C(c1cc2ccccc2oc1=O)N1CCCCCCC1	2.7	-2.2	1.7	-8.4	nt	nt	nt
CC(=NNc1nc2ccccc2[nH]1)c1ccc(C)o1	6.4	nt	nt	nt	nt	nt	nt
COc1ccc(C(=O)/C(C#N)=N/Nc2ccc([N+](=O)[O-])cc2)cc1	nt	-5.9	-2.1	33.7*	4.2	0.2	-29.4
CCc1ccc(NC(=O)C2CCN(S(=O)(=O)c3ccc4c(c3)NC(=O)C(C)S4)CC2)cc1 (stereo not drawn)	3.3	-1.6	6.7	68.8*	87.4*	24.7	33.2
O=C(c1ccc2snnc2c1)N1CCN(c2ccccc2)CC1	2.3	4.4	-1.3	2.2	nt	nt	nt
C=C(C)C1CC=C(C)C(=NNC(=O)CCCNc2cccc(C)c2)C1 (stereo not drawn)	1.7	nt	nt	nt	nt	nt	nt
COc1cccc(C=NNC(=O)C(=O)NCc2cccnc2)c1O	7.4	nt	nt	nt	nt	nt	nt
O=Cc1cn(-c2ccccc2)nc1-c1cc2cc(O)ccc2oc1=O	-98.3	-163.5	-118.0	110.9*	41.8*	13.3	34.2
CC1C(=O)N(Cc2cn(Cc3ccco3)nn2)CCS(=O)(=O)N1Cc1ccc(-c2cccnc2)cc1 (stereo not drawn)	nt	-13.9	-8.5	46.4*	-2.6	22.8	12.7
COc1ccccc1-c1cc(C(=O)Nc2cc(C)nn2-c2ccccc2)no1	-1.9	-3.6	-4.1	58.6*	64.6*	-20.0	8.8
CC(C)(C)S(=O)(=O)C(C#N)=NNc1ccc(C#N)cc1	9.6	nt	nt	nt	nt	nt	nt
CC(C(=O)Nc1ccc(C(=O)O)c(O)c1)N1C(=O)/C(=C\c2ccco2)SC1=S (stereo not drawn)	19.2	nt	nt	74.5*	45.1*	34.3	-6.5
N#Cc1cccc(NC(=O)CSc2sc3c(O)cc(=O)[nH]c3c2C#N)c1	7.7	-20.2	-11.1	55.4*	-4.5	-22.3	-16.8
O=C(NN=Cc1ccccn1)c1cc(-c2ccc(Cl)s2)[nH]n1	6.8	nt	nt	nt	nt	nt	nt
COc1cccc(C2c3c(-c4ccccc4)n[nH]c3C(=O)N2c2ccc(C(=O)O)cc2)c1 (stereo not drawn)	0.7	-0.3	1.7	4.5	nt	nt	nt
COc1ccc(C(=O)N/C(=C/c2ccco2)C(=O)N2CCCCCC2)cc1	4.7	-38.0	-19.1	49.9*	-3.5	-32.0	-18.1
O=C1CC(=O)Nc2ccccc2N1	nt	3.8	4.3	-2.3	nt	nt	nt
CCOC(=O)c1c(NC(=O)CN2CCCc3ccccc32)sc(C)c1CC	1.1	-6.5	-4.2	44.1*	-1.4	-25.6	5.5
SMILES	UCH37 inh	PLCb3 inh	PLCg1 inh	Rpn11 block	Rpn11 confirm	MMP-2 inh	Thrombin FP
COc1ccc(-n2nc(C(=O)NCC(=O)Nc3ccccn3)c3ccccc3c2=O)cc1Cl	-93.2	-6.7	0.7	102.0*	2.6	-0.1	-1.8
O=C(COC(=O)c1ccc(Br)o1)NCc1ccc(F)cc1	2.0	-3.1	3.8	0.1	nt	nt	nt
CC(=NNS(=O)(=O)c1ccc(C)cc1)[C@H]1C[C@@H]1c1ccccc1	3.7	nt	nt	nt	nt	nt	nt
O=C(CN1C(=O)CCC1=O)NC(=O)NC1CCCC1	2.8	-3.1	-0.4	3.6	nt	nt	nt
COc1ccc(-n2c(C)cc(/C=C3\SC(=S)NC3=O)c2C)cc1	6.1	-4.1	0.4	44.9*	34.2	22.4	11.8
COCCCn1c(SCc2nc3ccccc3c(=O)[nH]2)nc2ccccc2c1=O	0.4	-2.9	0.7	104.9*	-13.4	-22.8	7.8
Oc1ccc(C=NN=C2c3ccccc3-c3ccccc32)c(O)c1	nt	-204.6	-143.1	74.3*	57.5*	-19.2	49.1*
Cc1cc(N(C)C)ccc1N=Nc1ccc(N)cc1	6.1	-4.4	4.1	47.8*	35.2	5.3	28.4
CC(=NNC(=O)c1ccoc1C)c1ccc(NC(=O)C2CCCC2)cc1	0.1	nt	nt	nt	nt	nt	nt
COc1cc(/C=C2\SC(=Nc3ccc(O)cc3)NC2=O)cc(OC)c1O	12.7	-48.1	-55.5	45.1*	5.5	0.4	7.9
Cc1cc(C)c(NC(=O)COC(=O)c2ccc([N+](=O)[O-])s2)c(C)c1	4.0	3.1	3.3	1.7	nt	nt	nt
O=[N+]([O-])c1ccccc1C=NNC1=NCCCCC1	6.6	nt	nt	nt	nt	nt	nt
Nc1nc2n[nH]nc2c(=O)[nH]1	1.8	9.0	3.2	-6.2	nt	nt	nt
Oc1ccc(C=NN2CCCCC2)cc1O	4.6	nt	nt	nt	nt	nt	nt
COc1cccc(-c2csc3nnc(SCC(=O)c4ccc(NC(C)=O)cc4)n23)c1	2.5	nt	nt	39.5*	21.8	7.1	8.5
COc1ccccc1-n1cc(C(=O)c2cc(Cl)ccc2O)cc(C#N)c1=O	3.9	-8.7	2.4	47.0*	17.1	-23.5	8.2
NS(=O)(=O)c1cc(C(=O)NC2CCSc3ccccc32)ccc1Cl (stereo not drawn)	nt	-8.9	-0.6	106.4*	97.8*	21.7	60.5*
Cn1c(N)c(C(=O)COC(=O)c2cc(-c3ccccc3)nc3ccccc23)c(=O)n(Cc2ccccc2)c1=O	3.4	nt	nt	44.8*	33.4	1.5	20.4
CN(C)c1ccc(C=NNC(=O)CCCO)cc1	-306.5	nt	nt	nt	nt	nt	nt
Cc1ccc(OCc2ccc(C(=O)Nc3ccc(C(N)=O)cc3)o2)c([N+](=O)[O-])c1	2.4	-0.6	8.1	134.5*	12.6	-36.5	7.3
CCCCCCCCOc1ccc(C(=O)O)cc1	nt	-0.6	0.7	-2.3	nt	nt	nt
O=C(CN1CCSCC1)NN=Cc1ccc(F)cc1	1.2	nt	nt	nt	nt	nt	nt
COC(=O)c1ccc(C=NN2CCN(Cc3ccc(C)cc3)CC2)cc1	3.1	nt	nt	nt	nt	nt	nt
C=CCn1nc([N+](=O)[O-])nc1Sc1cccc2cccnc12	-0.2	nt	nt	67.3*	27.8	3.3	-14.7
Brc1ccc(C2=Nn3c(nnc3-c3cccnc3)SC2)s1	7.1	nt	nt	67.1*	0.5	-36.1	-8.8
